SMILES strings stand for the structures. *1 amine or outer side, *2 acyl side, *3 side chain or, on linkers, in order; H or OH if unused. Where a SMILES comes first, the peptide text is derived from it. Bridges are numbered along the chain shown (N, C = ends). [ ]: non-standard residue; d: D form. The star is where a group is joined. pTerphenylCO(4''-OnC5H11) = CCCCCOc1ccc(-c2ccc(-c3ccc(C(=O)*)cc3)cc2)cc1; Orn(4R-OH,5R-OH) = O=C([C@H](C[C@@H](O)[C@@H](O)N[*:3])N[*:1])[*:2]; hTyr(3S-OH,4S-OH) = N[C@H](C(=O)O)[C@H](O)[C@@H](O)c1ccc(O)cc1; Pro(3S-OH,4S-Me) = C[C@H]1CN[C@H](C(=O)O)[C@H]1O; Hyp = O=C(O)[C@@H]1C[C@@H](O)CN1

By IC50 is commonly meant the concentration needed to halve the response being measured. A lower IC50 goes with inhibition by little substance. As usually defined, the Cmax is the peak of the concentration-time curve. By MRT is commonly meant a mean duration of stay, worked out from the concentration-time curve. A word on the half-life: it is how long it takes for the measured level to halve. A high value points to slow decline. In general, Tmax refers to the time from dosing to the highest level. A word on the inhibition: it is the percentage by which the read-out fell short of the control.

In one data set the target is T1, Cytochrome P450 1A2 (Homo sapiens, UniProt P05177).
T1 sequence (P05177 whole entry): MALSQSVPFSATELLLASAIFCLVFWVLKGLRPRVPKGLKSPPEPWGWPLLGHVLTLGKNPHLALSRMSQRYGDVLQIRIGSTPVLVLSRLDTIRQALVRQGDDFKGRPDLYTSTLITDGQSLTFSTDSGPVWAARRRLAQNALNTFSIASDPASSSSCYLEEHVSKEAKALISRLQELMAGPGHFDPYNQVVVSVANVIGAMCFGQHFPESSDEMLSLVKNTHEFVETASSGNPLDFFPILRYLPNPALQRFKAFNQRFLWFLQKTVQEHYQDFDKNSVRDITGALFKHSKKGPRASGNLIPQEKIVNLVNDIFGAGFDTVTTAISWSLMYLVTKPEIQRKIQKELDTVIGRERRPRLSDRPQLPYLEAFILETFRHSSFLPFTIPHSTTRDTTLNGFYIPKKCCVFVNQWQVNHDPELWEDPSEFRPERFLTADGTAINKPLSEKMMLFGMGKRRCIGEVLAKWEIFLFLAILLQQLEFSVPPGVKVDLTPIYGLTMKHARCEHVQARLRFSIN
Nature of the data set: Inhibition of human CYP1A2. Type of data set: ADME.

The target of a further data set is Cytochrome P450 3A4 (Homo sapiens, UniProt P08684). The experiment in a line: Inhibition of human CYP3A4. Type of data set: ADME.
Chain of Cytochrome P450 3A4 (P08684 whole entry): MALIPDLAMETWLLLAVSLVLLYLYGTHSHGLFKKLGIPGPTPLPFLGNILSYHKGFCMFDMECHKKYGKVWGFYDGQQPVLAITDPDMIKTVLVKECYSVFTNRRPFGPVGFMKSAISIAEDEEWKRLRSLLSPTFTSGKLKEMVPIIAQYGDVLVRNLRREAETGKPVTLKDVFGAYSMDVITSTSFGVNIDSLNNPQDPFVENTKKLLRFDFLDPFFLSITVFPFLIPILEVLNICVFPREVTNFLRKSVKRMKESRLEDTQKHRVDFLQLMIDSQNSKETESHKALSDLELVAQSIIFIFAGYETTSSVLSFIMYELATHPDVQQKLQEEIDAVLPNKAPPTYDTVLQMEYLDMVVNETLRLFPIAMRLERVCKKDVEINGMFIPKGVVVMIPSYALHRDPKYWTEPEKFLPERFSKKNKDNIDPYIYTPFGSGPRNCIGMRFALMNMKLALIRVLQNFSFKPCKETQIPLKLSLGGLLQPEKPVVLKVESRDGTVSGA
The target in another data set is Cytochrome P450 2C9 (Homo sapiens, UniProt P11712). Nature of the data set: Inhibition of human CYP2C9. Type of data set: ADME.
Chain of Cytochrome P450 2C9 (P11712 whole entry): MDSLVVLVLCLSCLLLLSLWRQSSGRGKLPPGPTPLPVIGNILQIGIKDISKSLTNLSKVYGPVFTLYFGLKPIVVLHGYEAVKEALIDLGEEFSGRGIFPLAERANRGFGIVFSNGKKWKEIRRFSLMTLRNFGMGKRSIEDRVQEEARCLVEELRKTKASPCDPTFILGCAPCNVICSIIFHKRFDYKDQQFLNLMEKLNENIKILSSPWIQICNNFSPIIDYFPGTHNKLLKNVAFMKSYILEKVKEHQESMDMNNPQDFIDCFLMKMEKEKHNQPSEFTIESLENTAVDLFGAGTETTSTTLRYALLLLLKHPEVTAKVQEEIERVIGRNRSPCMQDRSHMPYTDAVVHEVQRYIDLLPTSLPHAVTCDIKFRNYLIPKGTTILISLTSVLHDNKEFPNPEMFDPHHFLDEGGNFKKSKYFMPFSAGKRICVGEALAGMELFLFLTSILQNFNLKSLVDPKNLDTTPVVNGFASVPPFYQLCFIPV
The target of data set [1] is T2, Cytochrome P450 2C8 (Homo sapiens, UniProt P10632).
T2 sequence (P10632 whole entry): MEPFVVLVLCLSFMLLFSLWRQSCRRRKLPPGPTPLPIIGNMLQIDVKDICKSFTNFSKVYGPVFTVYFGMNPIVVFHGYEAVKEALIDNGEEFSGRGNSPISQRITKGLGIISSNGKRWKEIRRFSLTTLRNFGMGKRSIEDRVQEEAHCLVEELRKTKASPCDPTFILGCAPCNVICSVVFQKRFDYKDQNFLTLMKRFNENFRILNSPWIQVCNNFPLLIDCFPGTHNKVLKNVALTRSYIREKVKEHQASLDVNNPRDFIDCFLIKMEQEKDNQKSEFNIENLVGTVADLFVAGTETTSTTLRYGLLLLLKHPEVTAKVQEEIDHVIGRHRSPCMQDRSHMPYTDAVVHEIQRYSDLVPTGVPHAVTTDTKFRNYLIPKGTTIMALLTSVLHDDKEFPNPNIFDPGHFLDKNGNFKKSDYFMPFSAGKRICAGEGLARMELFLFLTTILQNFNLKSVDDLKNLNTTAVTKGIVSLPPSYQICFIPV
Nature of the data set: Inhibition of human CYP2C8 using amodiaquine as a substrate. Type of data set: ADME. An outline of the steps:
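CYP2C8 measured as amodiaquine N-deethylase in pooled human liver microsomes from 53 donors. Incubations run in duplicate. IC50 fitted from the concentration series.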

The target in the next data set is Cytochrome P450 2C19 (Homo sapiens, UniProt P33261). The experiment in a line: Inhibition of human CYP2C19. Type of data set: ADME.
Chain of Cytochrome P450 2C19 (P33261 whole entry, the tested form may be a part): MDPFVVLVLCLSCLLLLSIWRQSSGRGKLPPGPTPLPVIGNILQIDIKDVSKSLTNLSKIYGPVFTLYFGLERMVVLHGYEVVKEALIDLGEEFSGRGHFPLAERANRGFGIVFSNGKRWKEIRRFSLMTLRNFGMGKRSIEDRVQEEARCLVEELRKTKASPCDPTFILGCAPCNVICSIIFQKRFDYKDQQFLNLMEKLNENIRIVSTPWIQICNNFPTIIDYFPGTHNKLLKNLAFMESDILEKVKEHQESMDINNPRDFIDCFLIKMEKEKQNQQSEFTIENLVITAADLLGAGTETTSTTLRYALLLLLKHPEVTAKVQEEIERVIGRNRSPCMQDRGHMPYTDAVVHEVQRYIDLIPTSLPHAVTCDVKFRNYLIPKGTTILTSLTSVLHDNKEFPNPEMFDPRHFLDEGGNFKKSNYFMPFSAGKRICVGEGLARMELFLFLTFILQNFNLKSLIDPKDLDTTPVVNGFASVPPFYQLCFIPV
Data set [2] in a line: Cmax in human plasma at 100 mg, iv by LC-MS/MS analysis. Type of data set: ADME, organism-based. Also on record: dose 100 mg, route intravenous. Put shortly: (§1)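 Nine healthy adult men, single i.v. infusion of [14C]drug over 100 min at 1 mg/min (planned 100 mg; mean delivered 88.3 mg). Heparinized blood taken from predose through day 10 and at follow-up. Parent drug in plasma measured by validated LC-MS/MS. Noncompartmental analysis; values are means (%CV).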

Data set [3] concerns the target T2, Cytochrome P450 2C8. Nature of the data set: Inhibition of human CYP2C8 using rosiglitazone as a substrate. Type of data set: ADME. An outline of the steps: (§2)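 Heterologously expressed human CYP2C8, with rosiglitazone N-desmethylase as the marker reaction. […] Incubations run in duplicate.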
The nature of data set [4]: Volume of distribution at steady state in human plasma at 100 mg, iv by LC-MS/MS analysis. Type of data set: ADME, organism-based. Particulars: read-out: Vdss. Put shortly: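 Healthy adult men (n = 9), single i.v. infusion of [14C]drug over 100 min at 1 mg/min. 100 mg was planned; the mean dose actually given was 88.3 mg. Heparinized blood drawn from 0 h through day 10 and at 6–8 weeks. Parent drug in plasma measured by validated LC-MS/MS. Noncompartmental analysis, given as mean (%CV).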

Data set [5] is described as follows: Mean residence time in human plasma at 100 mg, iv by LC-MS/MS analysis. Type of data set: ADME, organism-based. An outline of the steps: as §1
The next data set deals with Cytochrome P450 2D6 (Homo sapiens, UniProt P10635). The experiment in a line: Inhibition of human CYP2D6. Type of data set: ADME.
Chain of Cytochrome P450 2D6 (P10635 whole entry): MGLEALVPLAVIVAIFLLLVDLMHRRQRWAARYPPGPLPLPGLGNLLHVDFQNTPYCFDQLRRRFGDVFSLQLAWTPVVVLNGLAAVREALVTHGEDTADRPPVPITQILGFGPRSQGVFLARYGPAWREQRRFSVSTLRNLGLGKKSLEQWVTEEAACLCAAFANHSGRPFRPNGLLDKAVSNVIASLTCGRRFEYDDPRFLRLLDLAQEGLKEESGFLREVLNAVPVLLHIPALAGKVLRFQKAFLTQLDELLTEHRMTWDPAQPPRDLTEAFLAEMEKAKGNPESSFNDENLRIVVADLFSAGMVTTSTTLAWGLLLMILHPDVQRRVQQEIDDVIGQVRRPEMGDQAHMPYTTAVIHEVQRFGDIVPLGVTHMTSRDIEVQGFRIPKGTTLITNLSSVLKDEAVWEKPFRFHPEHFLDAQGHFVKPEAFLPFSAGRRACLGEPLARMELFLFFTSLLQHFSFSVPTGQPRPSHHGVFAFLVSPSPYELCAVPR
A short description of data set [6]: Half life in human plasma at 100 mg, iv by LC-MS/MS analysis. Type of data set: ADME, organism-based. An outline of the steps: as §1
Data set [7] is described as follows: Ratio of AUC in blood to plasma for Sprague-Dawley at 5 mg/kg, iv by liquid scintillation counting. Also on record: dose 5 mg/kg, route intravenous. Type of data set: ADME, organism-based. Particulars: rat, in vivo. An outline of the steps: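 Male Sprague-Dawley rats, single i.v. bolus of [14C]drug. Blood by cardiac puncture from three noncannulated rats killed at each time from 0.25 to 168 h; plasma separated from an aliquot. Radioactivity by liquid scintillation counting. Parameters come from a composite profile of mean values, taking 1 g as equal to 1 ml.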

The subject of the next data set is Plasma. The experiment in a line: Clearance in human plasma at 100 mg, iv by LC-MS/MS analysis. Type of data set: ADME, organism-based. Particulars: in vivo. An outline of the steps:
as §1

Data set [8] is described as follows: Tmax in human plasma at 100 mg, iv by LC-MS/MS analysis. Type of data set: ADME, organism-based. An outline of the steps: as §1
A further data set deals with T3, CYP2C8 (Homo sapiens, UniProt P10632).
T3 sequence (P10632 whole entry): T2 sequence (P10632 whole entry)
The experiment in a line: Inhibition of human CYP2C8 at 17.5 uM in presence of rosiglitazone. Particulars: probe rosiglitazone. Type of data set: ADME. Put shortly: as §2

The next data set concerns the target T4, Cytochrome P450 2B6 (Homo sapiens, UniProt P20813).
T4 sequence (P20813 whole entry): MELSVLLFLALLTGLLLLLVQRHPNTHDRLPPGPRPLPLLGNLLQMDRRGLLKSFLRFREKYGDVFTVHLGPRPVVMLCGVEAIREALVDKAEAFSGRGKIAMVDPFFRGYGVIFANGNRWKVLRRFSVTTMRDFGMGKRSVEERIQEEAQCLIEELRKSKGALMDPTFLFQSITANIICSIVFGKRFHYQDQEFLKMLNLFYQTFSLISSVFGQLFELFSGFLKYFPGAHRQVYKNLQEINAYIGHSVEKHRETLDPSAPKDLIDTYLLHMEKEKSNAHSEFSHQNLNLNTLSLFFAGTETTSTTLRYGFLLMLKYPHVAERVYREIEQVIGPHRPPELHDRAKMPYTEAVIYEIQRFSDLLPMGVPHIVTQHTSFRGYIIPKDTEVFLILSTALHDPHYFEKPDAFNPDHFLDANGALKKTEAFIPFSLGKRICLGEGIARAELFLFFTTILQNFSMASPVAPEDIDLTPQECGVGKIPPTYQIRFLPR
The experiment in a line: Inhibition of human CYP2B6. Type of data set: ADME. An outline of the steps:
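Pooled liver microsomes from 53 human donors. Marker reactions: bupropion hydroxylase for CYP2B6. Incubations run in duplicate. IC50 taken from four to six concentrations.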

Regarding `CCCCCOc1ccc(-c2ccc(-c3ccc(C(=O)N[C@H]4C[C@@H](O)[C@@H](O)NC(=O)[C@@H]5[C@@H](O)[C@@H](C)CN5C(=O)[C@H]([C@@H](C)O)NC(=O)[C@H]([C@H](O)[C@@H](O)c5ccc(O)cc5)NC(=O)[C@@H]5C[C@@H](O)CN5C(=O)[C@H]([C@@H](C)O)NC4=O)cc3)cc2)cc1` [ANIDULAFUNGIN] ({pTerphenylCO(4''-OnC5H11)}-[Orn(4R-OH,5R-OH)]T[Hyp][hTyr(3S-OH,4S-OH)]T[Pro(3S-OH,4S-Me)]; lactam 1-C), the IC50 was above 17.5 µM against Cytochrome P450 1A2; above 17.5 µM against Cytochrome P450 3A4; above 17.5 µM on Cytochrome P450 2C9; 12 µM against Cytochrome P450 2C8 [1]; above 17.5 µM against Cytochrome P450 2C19; above 17.5 µM against Cytochrome P450 2C8 [3]. Further, the 50% inhibitory concentration (IC50) against Cytochrome P450 2D6 and against Cytochrome P450 2B6 was above 17.5 µM in each case. Besides, the concentration in data set [2] peaked (Cmax) at 3630 ng/mL. The Vd in [4] stood at 32.6 L. Also, the MRT in data set [5] amounted to 35.6 h. Moreover, the half-life in data set [6] is 27.7 h. For the same compound, the Ratio in data set [7] was found to be 1.5. The CL in the data set with Plasma stood at 0.913 L/h. Also, the Tmax in [8] came to 1.78 h. For the same compound, the inhibition at 17.5 µM on CYP2C8 came to 34.3%.

(Values after ChEMBL document CHEMBL1629624, “In vitro and in vivo studies to characterize the clearance mechanism and potential cytochrome P450 interactions of anidulafungin” (Antimicrob Agents Chemother, 2009).)
